In ChEMBL document CHEMBL4138303, “Discovery and in Vitro Optimization of 3-Sulfamoylbenzamides as ROMK Inhibitors” (ACS Med Chem Lett, 2018):
Residue numbers refer to the chain shown, from its start. Activity calls are given as the source filed them. The rule behind the calls is not given here.

What was measured:
[1] = target: T1, ATP-sensitive inward rectifier potassium channel 1 (Homo sapiens, UniProt P48048); test: Inhibition of human ROMK2 expressed in HEK293 cells after 20 mins by Thallos-AM dye based fluorescence assay; format: cell-based
T1 sequence (P48048 whole entry): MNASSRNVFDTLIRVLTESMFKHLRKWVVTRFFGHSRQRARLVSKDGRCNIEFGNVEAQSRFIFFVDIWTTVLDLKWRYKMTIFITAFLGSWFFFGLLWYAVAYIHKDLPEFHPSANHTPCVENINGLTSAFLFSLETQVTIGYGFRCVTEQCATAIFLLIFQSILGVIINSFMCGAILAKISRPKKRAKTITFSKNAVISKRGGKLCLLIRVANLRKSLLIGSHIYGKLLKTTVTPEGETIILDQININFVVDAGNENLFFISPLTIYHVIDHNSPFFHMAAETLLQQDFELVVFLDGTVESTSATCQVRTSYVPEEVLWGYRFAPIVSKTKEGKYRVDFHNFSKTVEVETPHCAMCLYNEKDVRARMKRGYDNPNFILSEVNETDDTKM

[2] = target: Voltage-gated inwardly rectifying potassium channel KCNH2 (Homo sapiens, UniProt Q12809); test: Displacement of fluorescent-labelled dofetilide from human ERG expressed in HEK293 cell membrane homogenates; format: cell membranes
Chain of Voltage-gated inwardly rectifying potassium channel KCNH2 (Q12809 whole entry): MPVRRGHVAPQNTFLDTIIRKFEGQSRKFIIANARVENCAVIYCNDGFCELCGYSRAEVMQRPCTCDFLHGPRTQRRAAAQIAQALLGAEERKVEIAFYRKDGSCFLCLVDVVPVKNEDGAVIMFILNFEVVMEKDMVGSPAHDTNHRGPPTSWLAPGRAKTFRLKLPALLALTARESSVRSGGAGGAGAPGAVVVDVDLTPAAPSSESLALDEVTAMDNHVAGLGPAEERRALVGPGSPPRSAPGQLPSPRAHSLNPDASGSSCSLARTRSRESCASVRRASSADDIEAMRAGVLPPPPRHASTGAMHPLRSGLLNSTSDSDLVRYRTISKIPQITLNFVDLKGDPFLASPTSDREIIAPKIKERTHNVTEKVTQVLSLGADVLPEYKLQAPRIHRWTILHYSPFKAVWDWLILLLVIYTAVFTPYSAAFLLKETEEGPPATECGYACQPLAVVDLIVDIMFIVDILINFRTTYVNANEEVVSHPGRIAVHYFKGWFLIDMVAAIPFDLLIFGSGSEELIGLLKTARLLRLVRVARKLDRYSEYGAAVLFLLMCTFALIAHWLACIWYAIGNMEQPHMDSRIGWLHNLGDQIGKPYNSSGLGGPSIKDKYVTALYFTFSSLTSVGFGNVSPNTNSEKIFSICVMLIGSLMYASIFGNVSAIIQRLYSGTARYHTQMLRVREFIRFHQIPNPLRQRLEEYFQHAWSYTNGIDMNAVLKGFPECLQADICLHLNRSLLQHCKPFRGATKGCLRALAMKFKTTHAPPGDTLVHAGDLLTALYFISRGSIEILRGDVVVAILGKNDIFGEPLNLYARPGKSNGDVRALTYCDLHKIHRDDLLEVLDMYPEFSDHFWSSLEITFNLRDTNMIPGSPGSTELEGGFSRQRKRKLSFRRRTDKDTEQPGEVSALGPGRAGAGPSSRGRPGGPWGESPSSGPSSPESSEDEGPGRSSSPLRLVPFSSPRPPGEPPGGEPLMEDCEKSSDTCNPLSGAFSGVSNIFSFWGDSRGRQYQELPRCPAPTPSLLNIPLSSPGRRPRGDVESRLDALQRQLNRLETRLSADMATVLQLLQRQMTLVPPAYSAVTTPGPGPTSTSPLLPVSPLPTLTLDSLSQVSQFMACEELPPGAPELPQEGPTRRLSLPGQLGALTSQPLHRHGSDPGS
Outline: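 Ki from displacement of a fluorescently labelled dofetilide derivative from membrane homogenates of HEK-293 cells stably expressing hERG (Kv11.1).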

[3] = Octanol-sodium phosphate buffer partition coefficient, log D of the compound at pH 7.4 by shake flask method; format: physicochemical
[4] = Apparent intrinsic clearance in human liver microsomes; format: ADME, microsome; details: read-out: CLH(app)
[5] = Apparent permeability in MDCK2-LE cells; format: ADME, cell-based, Canis lupus familiaris, MDCK-II; details: dog
[6] = target: T2, Kir2.1 (inward rectifier potassium channel 2) (Homo sapiens, UniProt P63252); test: Inhibition of Kir2.1 (unknown origin) expressed in CHO cells at 10 uM at -75 mV holding potential by whole cell patch clamp method relative to control; format: cell-based; details: CHO cells expressing Kir2.1
T2 sequence (P63252 whole entry): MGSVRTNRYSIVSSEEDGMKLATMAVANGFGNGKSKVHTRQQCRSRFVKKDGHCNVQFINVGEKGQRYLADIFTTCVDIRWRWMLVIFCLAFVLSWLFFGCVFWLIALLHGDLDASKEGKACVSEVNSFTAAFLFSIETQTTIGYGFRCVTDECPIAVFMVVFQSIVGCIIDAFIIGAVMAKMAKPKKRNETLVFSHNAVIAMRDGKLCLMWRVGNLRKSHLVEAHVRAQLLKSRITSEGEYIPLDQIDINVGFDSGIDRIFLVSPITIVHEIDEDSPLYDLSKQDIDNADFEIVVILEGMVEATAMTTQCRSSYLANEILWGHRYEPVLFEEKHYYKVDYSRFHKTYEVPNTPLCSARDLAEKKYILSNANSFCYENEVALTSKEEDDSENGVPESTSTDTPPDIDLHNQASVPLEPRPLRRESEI
Outline: (§1)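 Whole-cell patch-clamp recordings in CHO cells stably expressing either Kir2.1 or Kir4.1.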

[7] = target: T3, ATP-sensitive inward rectifier potassium channel 10 (Homo sapiens) (UniProt P78508); test: Inhibition of Kir4.1 (unknown origin) expressed in CHO cells at 10 uM at -75 mV holding potential by whole cell patch clamp method relative to control; format: cell-based; outline: as §1
T3 sequence (whole entry): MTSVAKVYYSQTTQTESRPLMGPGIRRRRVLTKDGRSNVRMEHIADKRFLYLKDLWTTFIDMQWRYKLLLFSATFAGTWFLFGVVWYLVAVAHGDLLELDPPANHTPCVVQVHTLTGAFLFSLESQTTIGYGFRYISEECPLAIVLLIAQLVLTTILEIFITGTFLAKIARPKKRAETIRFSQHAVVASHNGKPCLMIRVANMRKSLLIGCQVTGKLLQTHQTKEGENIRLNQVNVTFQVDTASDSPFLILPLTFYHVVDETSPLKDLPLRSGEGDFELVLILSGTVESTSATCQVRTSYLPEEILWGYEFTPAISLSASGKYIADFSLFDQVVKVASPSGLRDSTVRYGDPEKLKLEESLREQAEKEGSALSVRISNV

[8] = target: T4, ATP-sensitive inward rectifier potassium channel 1 (Homo sapiens) (UniProt P48048); test: (§2) Inhibition of human ROMK1 expressed in HEK293 cells after 20 mins by Thallos-AM dye based fluorescence assay; format: cell-based
T4 sequence (whole entry): T1 sequence (P48048 whole entry)
Outline: (§3)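 Tl+ flux assay on human or rat ROMK1, run as concentration-response. IC50 is the geometric mean of n≥3 replicates, also given as pIC50±SD. Rat ROMK1 testing went up to 30 µM.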

[9] = system: T5, ATP-sensitive inward rectifier potassium channel 1 (Homo sapiens), P48048 [K80M]; test: Inhibition of human Kir1.1 K80M mutant expressed in HEK293 cells at 100 to 300 nM at -75 mV holding potential by whole cell patch clamp method; format: cell-based
T5 sequence (whole entry): T1 sequence (P48048 whole entry) with K80M
Outline: (§4)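 Whole-cell currents were recorded under voltage clamp in HEK293 cells transiently expressing human ROMK K80M or the human ROMK K80M/N171D double mutant.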

[10] = target: T6, ATP-sensitive inward rectifier potassium channel 1 (Rattus norvegicus) (UniProt P35560); test: Inhibition of rat ROMK2 expressed in HEK293 cells at -75 mV holding potential by whole cell patch clamp method; format: cell-based
T6 sequence (whole entry): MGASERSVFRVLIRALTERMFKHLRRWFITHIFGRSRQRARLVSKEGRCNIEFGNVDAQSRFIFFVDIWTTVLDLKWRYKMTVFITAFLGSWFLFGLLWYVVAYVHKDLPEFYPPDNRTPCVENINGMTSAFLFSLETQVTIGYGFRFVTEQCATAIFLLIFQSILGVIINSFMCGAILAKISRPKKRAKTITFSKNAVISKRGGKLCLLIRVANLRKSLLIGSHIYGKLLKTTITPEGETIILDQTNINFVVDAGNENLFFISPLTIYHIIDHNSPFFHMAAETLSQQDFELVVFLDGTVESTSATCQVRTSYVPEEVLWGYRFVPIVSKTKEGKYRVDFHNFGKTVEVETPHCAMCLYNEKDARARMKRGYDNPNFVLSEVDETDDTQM

[11] = system: T7, ATP-sensitive inward rectifier potassium channel 1 (Homo sapiens), P48048 [N171D]; test: Inhibition of human Kir1.1 N171D mutant expressed in HEK293 cells at 100 to 300 nM at -75 mV holding potential by whole cell patch clamp method; format: cell-based; outline: as §4
T7 sequence (whole entry): T1 sequence (P48048 whole entry) with N171D

[12] = target: T1, ATP-sensitive inward rectifier potassium channel 1; test: as §2; format: cell-based; outline: as §3
[13] = target: T1, ATP-sensitive inward rectifier potassium channel 1; test: Inhibition of human ROMK1 expressed in HEK293 cells at -75 mV holding potential by whole cell patch clamp method; format: cell-based
Outline: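 Whole-cell patch clamp on human ROMK1. IC50 comes from a global fit to a five-point concentration-response curve with n≥4 per concentration, reported with 95% CI.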

[14] = target: T8, ATP-sensitive inward rectifier potassium channel 1 (Rattus norvegicus, UniProt P35560); test: Inhibition of rat ROMK1 expressed in HEK293 cells after 20 mins by Thallos-AM dye based fluorescence assay; format: cell-based
T8 sequence (P35560 whole entry): T6 sequence (whole entry)
Outline: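 Thallium (Tl+) flux assay against rat ROMK1, with concentration-response testing up to 30 µM. IC50 values are geometric means of n≥3 replicates unless otherwise indicated and are also reported as pIC50±SD.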

[15] = octanol/sodium phosphate buffer, read-out: logD

| IC50 [1] | logD [3, 15] | CLint scaled [4] | Papp ([5]; MDCK, read-out: Papp) | IC50 ([12]; read-out: IC50) | IC50 [14] | Compound | Ki [2] | further results |
| --- | --- | --- | --- | --- | --- | --- | --- | --- |
| 1300 nM | 2.3 | 10 mL/min/kg | 8 ×10⁻⁶ cm/s | – | – | COc1ccc(C(=O)NCc2nc(C)no2)cc1S(=O)(=O)Nc1ccc(C)cc1 | > 40000 nM | – |
| 110 nM | 2.3 | 25 mL/min/kg | 6 ×10⁻⁶ cm/s | – | – | Cc1noc(CNC(=O)c2ccc(C)c(S(=O)(=O)Nc3ccc(-c4ccno4)cc3)c2)n1 | > 40000 nM | – |
| 13000 nM | – | – | – | – | – | COc1ccc(C(=O)NC(C)c2cnn(C)n2)cc1S(=O)(=O)Nc1ccc(Cl)cc1 (single isomer, unassigned; (+)) | > 40000 nM | logD ([3]; octanol/water): 2.7; Papp ([5]; mdck-ii): 11 ×10⁻⁶ cm/s |
| 6500 nM | 3 | 120 mL/min/kg | 15 ×10⁻⁶ cm/s | – | – | Cc1ccc(NS(=O)(=O)c2cc(C(=O)NCc3cccnc3)ccc2C)cc1 | > 40000 nM | inhibition at 10 µM [6]: 13%; inhibition [7]: 19% |
| – | – | – | – | – | – | COc1ccc(C(=O)NC(C)c2cnn(C)n2)cc1S(=O)(=O)Nc1ccc(Cl)cc1 (single isomer, unassigned; (-)) [listing 1 of 2 here] | – | inhibition [8]: Dose-dependent effect; inhibition [9]: Active; inhibition [10]: inactive; inhibition [11]: Active |
| 160 nM | 2.6 | < 8 mL/min/kg | 16 ×10⁻⁶ cm/s | 391 nM | > 30000 nM | COc1ccc(C(=O)NC(C)c2cnn(C)n2)cc1S(=O)(=O)Nc1ccc(Cl)cc1 (single isomer, unassigned; (-)) [listing 2 of 2 here] | 28000 nM | IC50 [13]: 61 nM |
| 85 nM | 3 | 35 mL/min/kg | 19 ×10⁻⁶ cm/s | 777 nM | > 30000 nM | Cc1noc(CNC(=O)c2ccc(C)c(S(=O)(=O)Nc3ccc(Cl)cc3)c2)n1 | > 40000 nM | inhibition [8]: Dose-dependent effect; IC50 [13]: 62 nM |
| 86 nM | 2.9 | < 9 mL/min/kg | 19 ×10⁻⁶ cm/s | – | – | Cc1ccc(C(=O)NCc2cn(C)nn2)cc1S(=O)(=O)Nc1ccc(Cl)cc1 | > 40000 nM | – |
| 35 nM | 2.2 | 69 mL/min/kg | 10 ×10⁻⁶ cm/s | – | – | Cc1noc(CNC(=O)c2ccc(C)c(S(=O)(=O)Nc3ccc(-c4cnco4)cc3)c2)n1 | > 40000 nM | – |
| 440 nM | 2.7 | 30 mL/min/kg | 20 ×10⁻⁶ cm/s | – | – | Cc1ccc(NS(=O)(=O)c2cc(C(=O)NCc3nc(C)no3)ccc2C)cc1 | > 40000 nM | – |
| 17000 nM | 2.3 | 9 mL/min/kg | 22 ×10⁻⁶ cm/s | – | – | Cc1ccc(NS(=O)(=O)c2cccc(C(=O)NCc3nc(C)no3)c2)cc1 | > 40000 nM | – |
| 280 nM | 2.4 | < 8 mL/min/kg | 12 ×10⁻⁶ cm/s | 1040 nM | > 30000 nM | Cc1ccc(C(=O)NCc2cn(C)nn2)cc1S(=O)(=O)Nc1ccc(-c2ccno2)cc1 | > 40000 nM | inhibition [8]: Dose-dependent effect; IC50 ([12]; read-out: pIC50 (converted)): 1260 nM; inhibition [10]: inactive; IC50 [13]: 104 nM |

| Compound | IC50 [1] | logD [3, 15] | CLint scaled [4] | Papp ([5]; MDCK, read-out: Papp) | IC50 ([12]; read-out: IC50) | IC50 [14] | Ki [2] | further results |
| --- | --- | --- | --- | --- | --- | --- | --- | --- |
| O=[N+]([O-])c1ccc2nc(COCc3nc4ccc([N+](=O)[O-])cc4[nH]3)[nH]c2c1 | – | – | – | – | 744 nM | 420 nM | – | – |
